# Data published in paper PMC3063097 (Angewandte Chemie (International ed. in English), 2010).
# What was measured:
# Format in all cases: biochemical
# [1] = test system: skeletal muscle myosin II; assay: in vitro ATPase assay myosin II
# myosin V = assay: single MANT-ATP turnover measurements, myosin V without actin; settings: absence of actin; data not shown
# CHK1 = assay: in vitro kinase assay CHK1; settings: at 100 μM
# Aurora kinase = assay: in vitro kinase assay Aurora kinase; settings: at 100 μM
# Abl kinase = assay: in vitro kinase assay Abl kinase; settings: at 100 μM
# actomyosin V-ADP = actomyosin V-ADP (Gallus gallus, UniProt Q02440); assay: MANT-ADP release from actomyosin V
# Procedure, shortened: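 Transient-kinetic measurement of MANT-ADP release from a preformed actomyosin V–ADP complex, using the fluorescent nucleotide analog. Release amplitudes are normalized and plotted against test compound concentration. Affinity comes from the best fit of that concentration dependence of the amplitudes.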
# Casein kinase II = assay: in vitro kinase assay Casein kinase II; settings: at 100 μM
# [2] = target: single ATPase motor domain of chicken Myosin Va (Gallus gallus, UniProt Q02440); assay: enzyme-coupled steady-state actin-activated ATPase assay, single-headed myosin V
# PLK1 = assay: in vitro kinase assay PLK1; settings: at 100 μM
# myosin VI = assay: in vitro ATPase assay myosin VI; settings: at 50 μM
# p42 MAP kinase = assay: in vitro kinase assay p42 MAP kinase; settings: at 100 μM
SMILES,"inhibition of ATPase activity ([1]; positive control, concentration not given)",inhibition of ATPase activity ([1]; at 50 μM),effect on ATP binding and rate-limiting Pi release (myosin V),inhibition of kinase (CHK1),inhibition of kinase (Aurora kinase),inhibition of kinase (Abl kinase),effect on ADP release (actomyosin V-ADP; actomyosin V-ADP prepared by mixing with ATP),"effect on ADP release (actomyosin V-ADP; actomyosin-ADP prepared by equilibrating actomyosin and ADP, data not shown)",inhibition of kinase (Casein kinase II),"mode of inhibition (effect on kcat and apparent KM for actin) ([2]; 12 μM MyoVin-1, various concentrations of actin)",increase in KI in presence of 0.1% triton X ([2]; 0.1% triton X in assay buffer vs without),"Ki ([2]; single-headed myosin V, steady-state actin-activated ATP hydrolysis) [µM]",inhibition of kinase (PLK1),inhibition of ATPase activity (myosin VI),inhibition of kinase (p42 MAP kinase)
"Cc1ccc2c(c1)C(=O)C1(O)CCN(c3ccccc3)C1=N2 (stereo not drawn) [blebbistatin, reference compound]",significantly inhibited,–,–,–,–,–,–,–,–,–,–,–,–,–,–
O=C(O)c1cccc(SCc2cccc(Nc3ncc4c(-c5ccc(N6CCOCC6)cc5)[nH]nc4n3)c2)c1 [Compound 8],–,not observed any measurable inhibition,unaffected,5–10%,5–10%,5–10%,"lowers the amplitude, but not the rate constant of ADP release",unaffected,5–10%,uncompetitive inhibition,~ 1.25 fold,~6,5–10%,not observed any measurable inhibition,5–10%
